ChEMBL document CHEMBL1154734, “Small-sized human immunodeficiency virus type-1 protease inhibitors containing allophenylnorstatine to explore the S2' pocket” (J Med Chem, 2009)
Converted amounts (≈) assume the structure as drawn.

Assays:
[1] = test system: Human immunodeficiency virus 1; experiment: Antiviral activity against HIV1 3B infected in human MT4 cells assessed as inhibition of virus-induced cytopathic effect after 5 days by MTT assay; assay type: functional, organism-based; conditions: Human immunodeficiency virus 1, 3B, MT4, 120 h
Method in brief: (§1)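 HIV-1 (IIIB or pNL4-3) inoculated into MT-4 cells. Cultures were treated with an equal volume of a 1% DMSO solution of compound at several concentrations plus 10% fetal bovine serum, then incubated 5 days at 37 °C in CO2, in triplicate. After MTT, optical density gave the percent cytopathic effect reduction. EC50 was fitted to a median-effect equation.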

[2] = target: Protease (Human immunodeficiency virus 1) (UniProt Q9YQ12); experiment: Inhibition of HIV1 recombinant protease at 50 nM after 15 mins by fluorescence assay
Sequence of Protease (Human immunodeficiency virus 1) (Q9YQ12 as listed by the source): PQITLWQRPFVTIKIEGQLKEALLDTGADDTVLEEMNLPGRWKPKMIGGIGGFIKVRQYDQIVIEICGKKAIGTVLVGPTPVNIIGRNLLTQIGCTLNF
Method in brief: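 Recombinant HIV-1 protease was assayed in MES–NaOH pH 5.5 with DTT, EDTA and NaCl, with inhibitor at 50 nM final (500 nM DMSO stock). The substrate was H-Lys-Ala-Arg-Val-Tyr-Phe(p-NO2)-Glu-Ala-Nle-NH2, and the reaction ran 15 min at 37 °C. It was stopped with 1 N HCl. The N-terminal fragment was quantified by RP-HPLC with fluorescence at ex 275/em 305 nm.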

[3] = test system: Human immunodeficiency virus 1; experiment: Antiviral activity against indinavir-resistant HIV1 harboring L10R/M46I/L63P/V82T/I84V mutant protease infected in human MT4 cells assessed as inhibition of virus-induced cytopathic effect after 5 days by MTT assay; assay type: functional, organism-based; conditions: Human immunodeficiency virus 1, MT4, 120 h
Method in brief: (§2)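 MT-4 cells inoculated with HIV-1 wild-type pNL4-3 or indinavir-resistant IND-R, then given an equal volume of compound in 1% DMSO at several concentrations with 10% fetal bovine serum. Incubated 5 days at 37 °C in CO2, in triplicate. MTT read-out by optical density gave percent cytopathic-effect reduction; EC50 was fitted to a median-effect equation.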

[4] = test system: Human immunodeficiency virus 1; experiment: Fold resistance, ratio of EC50 for indinavir-resistant HIV1 harboring L10R/M46I/L63P/V82T/I84V mutant protease infected in human MT4 cells to EC50 for HIV1 pNL4-3 infected in human MT4 cells; assay type: functional; method in brief: as §2
[5] = test system: Human immunodeficiency virus 1; experiment: Antiviral activity against HIV1 pNL4-3 infected in human MT4 cells assessed as inhibition of virus-induced cytopathic effect after 5 days by MTT assay; assay type: functional, organism-based; conditions: Human immunodeficiency virus 1, pNL4-3, MT4, 120 h; method in brief: as §1
[6] = test system: Human immunodeficiency virus 1; experiment: Antiviral activity against HIV1 3B infected in human MT4 cells assessed as inhibition of virus-induced cytopathic effect after 5 days by MTT assay in absence of human serum; assay type: functional, organism-based; conditions: Human immunodeficiency virus 1, 3B, MT4, 120 h; method in brief: as §1
[7] = test system: Human immunodeficiency virus 1; experiment: Antiviral activity against HIV1 3B infected in human MT4 cells assessed as inhibition of virus-induced cytopathic effect after 5 days by MTT assay in presence of 50% human serum; assay type: functional, organism-based; conditions: Human immunodeficiency virus 1, 3B, MT4, 120 h
Method in brief: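 MT-4 cells were infected with wild-type HIV-1 (IIIB or pNL4-3) in the presence of 50% human serum. Compound was added at several concentrations from a 1% DMSO solution, and cells were incubated 5 days at 37 °C in triplicate. Cytopathic effect reduction was read by MTT optical density, and EC50 was derived from a median-effect equation fit.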

[8] = test system: Human immunodeficiency virus 1; experiment: Ratio of EC50 for HIV1 3B infected in human MT4 cells in presence of 50% human serum to EC50 for HIV1 3B infected in human MT4 cells in absence of human serum; assay type: functional
[9] = Aqueous solubility in 0.1% TFA after 30 mins by RP-HPLC analysis; assay type: physicochemical; conditions: 0.1% TFA in water

| SMILES | EC50 [1] [nM] | inhibition [2] [%] | EC50 [3] [nM] | Ratio EC50 [4] | EC50 [5] [nM] | EC50 [6] [nM] | EC50 [7] [nM] | Ratio EC50 [8] | solubility at 0.5 h [9] [µg/mL] |
| --- | --- | --- | --- | --- | --- | --- | --- | --- | --- |
| Cc1c(O)cccc1C(=O)N[C@@H](Cc1ccccc1)[C@H](O)C(=O)N1CSC(C)(C)[C@H]1C(=O)NC/C=C\CO | 1200 | 94 |  |  |  |  |  |  |  |
| Cc1c(O)cccc1C(=O)N[C@@H](Cc1ccccc1)[C@H](O)C(=O)N1CSC(C)(C)[C@H]1C(=O)NC1CCCCC1 | 207 | 86 | 1730 | 7.2 | 240 |  |  |  |  |
| Cc1cc(N)cc(C)c1OCC(=O)N[C@@H](Cc1ccccc1)[C@H](O)C(=O)N1CSC(C)(C)[C@H]1C(=O)N[C@H]1c2ccccc2C[C@H]1O |  |  | 1420 | 3.2 | 450 | 357 | 1500 | 4.2 | 3740 (≈ 5.78 mM) |
| Cc1c(O)cccc1C(=O)N[C@@H](Cc1ccccc1)[C@H](O)C(=O)N1CSC(C)(C)[C@H]1C(=O)N[C@H]1CCc2ccccc21 | 73 | 97 |  |  |  |  |  |  |  |
| Cc1c(O)cccc1C(=O)N[C@@H](Cc1ccccc1)[C@H](O)C(=O)N1CSC(C)(C)[C@H]1C(=O)N[C@@H]1c2ccccc2C[C@@H]1O | 550 | 66 |  |  |  |  |  |  |  |
| Cc1cc(N)cc(C)c1OCC(=O)N[C@@H](Cc1ccccc1)[C@H](O)C(=O)N1CSC(C)(C)[C@H]1C(=O)NCc1c(Cl)cccc1Cl |  | 95 |  |  |  | 158 | 648 | 4.1 | 1180 (≈ 1.75 mM) |
| Cc1cccc(C)c1OCC(=O)N[C@@H](Cc1ccccc1)[C@@H](O)C[C@H](Cc1ccccc1)NC(=O)[C@H](C(C)C)N1CCCNC1=O [LOPINAVIR] | 30 |  | 385 | 24 | 16 |  |  |  |  |
| C=CCNC(=O)[C@H]1N(C(=O)[C@@H](O)[C@H](Cc2ccccc2)NC(=O)COc2c(C)cc(N)cc2C)CSC1(C)C |  | 91 | 470 | 8.7 | 54 | 66 | 284 | 4.3 | 12800 (≈ 23.1 mM) |
| Cc1c(O)cccc1C(=O)N[C@@H](Cc1ccccc1)[C@H](O)C(=O)N1CSC(C)(C)[C@H]1C(=O)NC1CCCC1 | 125 | 94 | 2200 | 7.6 | 290 |  |  |  |  |
| Cc1cc(N)cc(C)c1OCC(=O)N[C@@H](Cc1ccccc1)[C@H](O)C(=O)N1CSC(C)(C)[C@H]1C(=O)NC(C)(C)C |  | 92 | 2030 | 7.3 | 280 | 132 | 601 | 4.5 | 6020 (≈ 10.5 mM) |
| Cc1cccc(C)c1OCC(=O)N[C@@H](Cc1ccccc1)[C@H](O)C(=O)N1CSC(C)(C)[C@H]1C(=O)NC(C)(C)C |  | 91 |  |  |  | 1290 | 4500 |  |  |
| CCCNC(=O)[C@H]1N(C(=O)[C@@H](O)[C@H](Cc2ccccc2)NC(=O)c2cccc(O)c2C)CSC1(C)C | 91 | 88 |  |  |  |  |  |  |  |
| Cc1cc(N)cc(C)c1OCC(=O)N[C@@H](Cc1ccccc1)[C@H](O)C(=O)N1CSC(C)(C)[C@H]1C(=O)NC1CCCC1 |  | 90 | 3010 | 4.9 | 620 | 373 | 1900 | 5 | 7480 (≈ 12.8 mM) |
| CNc1cc(C)c(OCC(=O)N[C@@H](Cc2ccccc2)[C@H](O)C(=O)N2CSC(C)(C)[C@H]2C(=O)NCc2ccccc2C)c(C)c1 |  | 85 |  |  |  | 191 | 560 | 2.9 | 2990 (≈ 4.72 mM) |
| C=CCNC(=O)[C@H]1N(C(=O)[C@@H](O)[C@H](Cc2ccccc2)NC(=O)c2cccc(O)c2C)CSC1(C)C | 123 | 93 | 173 | 1.2 | 141 |  |  |  |  |
| CCNC(=O)[C@H]1N(C(=O)[C@@H](O)[C@H](Cc2ccccc2)NC(=O)c2cccc(O)c2C)CSC1(C)C | 182 | 64 |  |  |  |  |  |  |  |
| Cc1cc(N)cc(C)c1OCC(=O)N[C@@H](Cc1ccccc1)[C@H](O)C(=O)N1CSC(C)(C)[C@H]1C(=O)NC/C=C\CO |  | 91 |  |  |  | 184 | 433 | 2.3 | 9320 (≈ 15.9 mM) |
| C#CCNC(=O)[C@H]1N(C(=O)[C@@H](O)[C@H](Cc2ccccc2)NC(=O)c2cccc(O)c2C)CSC1(C)C | 110 | 90 | 1930 | 3.5 | 558 |  |  |  |  |
| Cc1ccccc1CNC(=O)[C@H]1N(C(=O)[C@@H](O)[C@H](Cc2ccccc2)NC(=O)COc2c(C)cc(N(C)C)cc2C)CSC1(C)C |  | 85 |  |  |  | 758 | 3900 | 5.1 | 3830 (≈ 5.92 mM) |
| Cc1c(O)cccc1C(=O)N[C@@H](Cc1ccccc1)[C@H](O)C(=O)N1CSC(C)(C)[C@H]1C(=O)NC1CCC1 | 119 | 65 |  |  |  |  |  |  |  |
| Cc1c(O)cccc1C(=O)N[C@@H](Cc1ccccc1)[C@H](O)C(=O)N1CSC(C)(C)[C@H]1C(=O)N[C@H](C)c1ccccc1 | 617 | 52 |  |  |  |  |  |  |  |
| Cc1c(O)cccc1C(=O)N[C@@H](Cc1ccccc1)[C@H](O)C(=O)N1CSC(C)(C)[C@H]1C(=O)N[C@@H]1CCc2ccccc21 | 353 | 91 |  |  |  |  |  |  |  |
| Cc1c(O)cccc1C(=O)N[C@@H](Cc1ccccc1)[C@H](O)C(=O)N1CSC(C)(C)[C@H]1C(=O)NC1CCCCCC1 | 332 | 76 |  |  |  |  |  |  |  |
| Cc1cc(N)cc(C)c1OCC(=O)N[C@@H](Cc1ccccc1)[C@H](O)C(=O)N1CSC(C)(C)[C@H]1C(=O)N[C@H]1CCc2ccccc21 |  | 97 | 416 | 8.7 | 48 | 32 | 241 | 7.5 | 1710 (≈ 2.71 mM) |
| Cc1cccc(C)c1CNC(=O)[C@H]1N(C(=O)[C@@H](O)[C@H](Cc2ccccc2)NC(=O)COc2c(C)cc(N)cc2C)CSC1(C)C |  | 99 | 409 | 3.4 | 122 | 41 | 150 | 3.6 | 1250 (≈ 1.98 mM) |
| Cc1c(O)cccc1C(=O)N[C@@H](Cc1ccccc1)[C@H](O)C(=O)N1CSC(C)(C)[C@H]1C(=O)N[C@H]1c2ccccc2C[C@H]1O | 100 | 92 |  |  |  |  |  |  |  |
